# Bioassay records (PubChem)
# Rce1 inh = inhibitors of yeast Ras-converting enzyme; 290,000 tested, 0.27% active; yeast membranes, quenched prenylated peptide cleavage fluorescence; calls only; AID 2563; Q03530;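 active = fall in fluorescence gain of 50% or more versus controls, with final raw signal at or below 3038400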
# Target sequence (Q03530 whole entry, looked up): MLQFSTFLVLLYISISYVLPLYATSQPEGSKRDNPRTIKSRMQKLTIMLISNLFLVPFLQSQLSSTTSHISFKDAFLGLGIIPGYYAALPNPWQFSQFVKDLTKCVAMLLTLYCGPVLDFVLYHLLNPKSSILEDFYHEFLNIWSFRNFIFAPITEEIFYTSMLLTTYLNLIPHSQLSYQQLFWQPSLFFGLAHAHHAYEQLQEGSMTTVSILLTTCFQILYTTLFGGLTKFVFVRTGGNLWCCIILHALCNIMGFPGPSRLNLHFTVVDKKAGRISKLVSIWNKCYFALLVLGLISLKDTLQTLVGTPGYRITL
# Lipid droplet = hepatic lipid droplet formation modulation; AML12 mouse hepatocytes, oleate lipid droplets, BODIPY imaging; inhibition, % at 6.5 µM; 240,000 tested, 0.4% active;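 active = lipid droplet intensity inhibited by at least 50%, with more than 500 cells counted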
#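 Assay system: AML12 mouse liver cells | Compound: 6.5 µM single-point dosing | Schedule: Overnight exposure | Technique: Fluorescence imaging, 20x objective, two fields per well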
# proCasp3 act = activators of human procaspase-3 | AID 463141 | recombinant procaspase-3 D3A, Ac-DEVD-pNA absorbance 405 nm | activation, % at 8.5 µM | 330,000 tested, 0.11% active | P42574;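 active = activation above the mean of all tested compounds plus 3 SD, cut at about 21% in these data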
#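 material = Procaspase-3 D3A mutant | probe or stimulus = Ac-DEVD-pNA | compound = single dose, 8.5 µM nominal compound, 0.8% DMSO | timing = 1 h preincubation, 2 h reaction | measured by = 405 nm absorbance of p-nitroaniline, reads at 0 and 120 min | benchmarks = DMSO-only low control, 5 µM PC-3 D3A high control | repeats = singlicate, each compound tested once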
# pCIP destab = lowers stability of the mouse p/CIP coactivator protein | F442A p/CIP-EGFP cells, EGFP fluorescence, 16 h | decrease of EGFP signal, % at 10 µM | AID 1984 | 290,000 tested, 0.01% active | Q05BA5;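 active = EGFP signal decrease of at least 30% at 10 µM or well 3 SD below plate mean, unless failing retest; inactive = the rest, including hits failing retest or dose response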
# FXN GAA850 act = frataxin GAA850 promoter activation | activation, % at 6 µM | HEK293 lucGAA850 FXN promoter luciferase reporter, 24 h; percent of 10 µM SAHA response | 360,000 tested, 0.56% active | AID 540364;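 active = activation above the average of all compounds screened plus 3 SD, cutoff fixed separately per campaign, cut at about 7.5% in these data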
# procasp7 counter = activates human procaspase-7, counter-screen for procaspase-3 activators. P55210. activation, % at 8.5 µM. recombinant procaspase-7, Ac-DEVD-pNA absorbance 405 nm; D23A/D198A/D206A triple mutant, cannot self-cleave; scale: DMSO 0, 5 µM enzyme 100. 330,000 tested, 0.093% active;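 active = percent activation above the screen-wide mean plus 3 SD, cut at about 25% in these data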
#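 Assay system – Uncleavable procaspase-7 mutant enzyme · Quantity – 2 µM procaspase-7 mutant as dispensed · Times – 1 h preincubation, 2 h reaction · Dosing – single nominal 8.5 µM compound dose, 0.8% DMSO final · Buffer or medium – Zinc-free 50 mM HEPES buffer, pH 7.4, with NaCl and Triton X-100 · Detection – Epi-absorbance of released pNA at 405 nm, two timepoints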
# GAA30 FXN cntr = counter-screen for GAA850 frataxin promoter activators: GAA30 promoter activation. shares compounds with FXN GAA850 act. HEK293 lucGAA30 FXN promoter luciferase, 24 h; DMSO = 0%, 5 µM ipriflavone = 100%. activation, % at 6 µM. 1,900 tested, 66% active;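 active = mean activation above the mean of solvent-only control wells plus 3 SD, cut at about 22% in these data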;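 note: counterscreen of GAA850 promoter hits where activity marks nonselective or luminescence artifacts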
# FXN GAA850 conf = GAA850 FXN promoter activation confirmation. HEK293 lucGAA850 FXN promoter luciferase reporter, 24 h; 100% = activation by SAHA. shares compounds with FXN GAA850 act. 1,900 tested, 86% active. AID 588351. activation, % at 6 µM;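 active = mean activation above a set limit taken from the primary screen, cut at about 8% in these data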
# Hits are given with their value; – = inactive; · = no result given. Hits are enriched below; roughly 1.2% of the tested compounds scored in any of these assays.
SMILES,Rce1 inh,Lipid droplet,proCasp3 act,pCIP destab,FXN GAA850 act,procasp7 counter,GAA30 FXN cntr,FXN GAA850 conf
Cc1nc2ccccn2c1P(=S)(c1ccccc1)c1ccccc1,·,·,·,·,–,·,·,·
COc1cccc(CNCCc2c[nH]c3ccccc23)c1OC,–,–,–,–,–,–,·,·
C/C(=N\N1CCCCC1c1cccnc1)c1c(O)n(C2CCCCC2)c(=S)[nH]c1=O (configuration not stated),–,–,–,–,8.2,–,–,16.5
CC(C)(O)C(=O)Nc1ccc([N+](=O)[O-])c(C(F)(F)F)c1,·,·,–,·,12.4,–,–,–
COc1cc2c(cc1OC)CN(c1ccc([N+](=O)[O-])c(C(F)(F)F)c1)CC2,–,–,–,–,–,–,·,·
CCOC(=O)c1cccc(C2=C(CNC(=O)c3nccs3)[C@H]3CC[C@@H](C2)N3Cc2ccccc2)c1,·,·,·,·,–,·,·,·
CCC(C)(O)C(=O)OC1C(=O)OC2CC3C(C)=CC(O)C(O)C3(C)C3C4(O)OCC23C1C(C)C4O (configuration not stated),·,·,·,·,–,·,·,·
C1=NCCCN2CCCCC12 (configuration not stated),·,·,·,·,–,·,·,·
CN1CCN(c2ccc3c(c2)S(=O)(=O)c2ccccc2C3=O)CC1,–,·,–,·,8.8,–,96.5,35.2
COc1cccc(C)c1NC1=NCCO1,·,·,·,·,–,·,·,·
N#Cc1cn(C2OC(CO)C(O)C2O)c2ncnc(N)c12 (configuration not stated),·,·,·,·,14.0,·,47.5,–
COc1ccc(CNCCc2c[nH]c3ccccc23)c(OC)c1OC,–,–,–,–,8.1,–,–,8.7
CN1C(=O)/C(=C/c2ccc(N3CCCCCC3)o2)C(=O)NC1=S,–,–,–,–,9.9,–,100.5,46.7
C=C1C(C)C2C(Cc3ccccc3)NC(=O)C23C(OC(C)=O)C=CC(C)(O)CC(C)CC=CC3C1O (configuration not stated),·,·,·,·,7.6,·,–,23.0
CN1C(=O)/C(=C\c2ccc(N3CCCCC3)o2)C(=O)NC1=S,–,–,–,–,–,–,·,·
CCNC(=O)[C@H]1O[C@@H](n2cnc3c(N)ncnc32)[C@H](O)[C@@H]1O,–,–,–,–,8.6,–,35.0,18.1
